Pf gamet viab: late stage P. falciparum gametocyte viability inhibitors, primary screen, ATP luminescence, HTS; actives 0.065% (n = 150,000); inhibition, % at 10.9 µM; P. falciparum stage V gametocytes, 24 h;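 active = inhibition above the mean plus 3 SD of compounds within the control limits, set per campaign, cut at about 38% in these data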;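 note: 0% = DMSO wells and 100% = medium only without gametocytes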
ROMK mod: ROMK potassium channel modulators, primary screen, cell-based, thallium flux, MLSMR library; ATP-sensitive inward rectifier potassium channel 1 (Homo sapiens), P48048; Tet-inducible ROMK, thallium flux fluorescence; actives lie on both sides; B-score at 10 µM; actives 2% (n = 130,000); AID 1918, 2009;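 active = signal ratio slope over the read window, or its plate-corrected B-score, at least 3 SD from the plate mean, either direction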;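 note: B-score of the F/F0 ratio slope over 7 to 12 s after thallium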
Target sequence (P48048 whole entry, looked up): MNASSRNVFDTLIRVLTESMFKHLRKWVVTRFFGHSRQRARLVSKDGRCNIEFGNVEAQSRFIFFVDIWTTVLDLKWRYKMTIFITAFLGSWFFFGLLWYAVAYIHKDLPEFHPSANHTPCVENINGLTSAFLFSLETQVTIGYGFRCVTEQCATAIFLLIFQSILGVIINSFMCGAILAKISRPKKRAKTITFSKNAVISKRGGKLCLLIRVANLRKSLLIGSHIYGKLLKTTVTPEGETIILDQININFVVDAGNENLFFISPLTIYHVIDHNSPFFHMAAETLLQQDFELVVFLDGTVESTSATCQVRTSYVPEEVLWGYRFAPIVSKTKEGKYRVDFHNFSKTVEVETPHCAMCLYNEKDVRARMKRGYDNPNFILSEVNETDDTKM
Calb biofilm kill: clotrimazole potentiators killing C. albicans biofilm, primary screen, 4-compound mixtures; C. albicans biofilm persisters + clotrimazole, fluorescence viability; primary screen in compound mixtures of four per well; inhibition, % at 7.6 µM; actives 0.02% (n = 120,000);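 active = inhibition above 30.3% in the primary screen of four-compound pools, then above 30% when the compound was retested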;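 note: compounds exposed to preformed 24 h biofilms for 48 h; 0% = untreated biofilm control and 100% = clotrimazole plus chlorhexidine kill blank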
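Probe or stimulus – Clotrimazole 50 µg/mL co-treatment · System – C. albicans biofilms · Schedule – 24 h biofilm formation, then 48 h compound exposure, 37 °C · Evaluation – percent inhibition of biofilm viability · Technique – 2-h Alamar Blue fluorescence, 535/590 nm excitation/emission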
ROMK hit retest: ROMK channel modulator hit retest, confirmation, cell-based, thallium flux, duplicate, resupplied hits; shares compounds with ROMK mod; fluorescence ratio; hits give low values; normalized thallium flux (F/F0 slope) at 10 µM; actives 54% (n = 3,000);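 active = Flux at 10 µM at least 3 SD below or above vehicle control mean in one or both replicates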
An asterisk follows results filed as active; ? = inconclusive; nt = no result shown. Many of the other results were omitted from the sample, so hits are more common in it than they were.

SMILES	Pf gamet viab	ROMK mod	Calb biofilm kill	ROMK hit retest
CC1CCCC(C(=O)O)N1C(=O)CCS (stereo not drawn)	nt	2.2*	nt	?
CC1C(C#N)=C(N)OC2=C1C(=O)CC(c1ccccc1)C2 (stereo not drawn)	19	nt	-6	nt
CCOC(=O)c1c(C)[nH]c(C2=NNC(=Nc3cccc(Cl)c3)SC2)c1C	nt	0.31	15	nt
O=C1CC(/C=C/c2ccccc2)(C(=O)NC2CCCC2)N1c1ccc(S(=O)(=O)N2CCCC2)cc1 (stereo not drawn)	-6	-0.74	15	nt
CC(CN1CCNCC1)(NS(=O)(=O)c1ccccc1)c1ccccc1 (stereo not drawn)	nt	-4.5*	nt	0.062*
Cn1c(N2CCCC2)nc2c1c(=O)n(Cc1ccc(F)cc1)c(=O)n2C	nt	-1.7	nt	nt
Cn1c(=O)c([N+](=O)[O-])c(N2CCN(Cc3ccc4c(c3)OCO4)CC2)c2ccccc21	-7	nt	3	nt

High-throughput results: PubChem, several laboratories
